ChEMBL document CHEMBL4033785, “Increased Potency and Selectivity for Group III Metabotropic Glutamate Receptor Agonists Binding at Dual sites” (J Med Chem, 2018)
The source made the active and inactive calls. The calls are words filed in the database; no cut-off is given here.

Assays:
[1] = molecular target: T1, Metabotropic glutamate receptor 7 (Homo sapiens, UniProt Q14831); experiment: Agonist activity at mGlu7 (unknown origin) expressed in HEK293 cells coexpressing chimeric Gq/i protein assessed as [3H]inositol phosphate accumulation after 30 mins by scintillation and luminescence counting method; format: functional, cell-based
T1 sequence (Q14831 whole entry): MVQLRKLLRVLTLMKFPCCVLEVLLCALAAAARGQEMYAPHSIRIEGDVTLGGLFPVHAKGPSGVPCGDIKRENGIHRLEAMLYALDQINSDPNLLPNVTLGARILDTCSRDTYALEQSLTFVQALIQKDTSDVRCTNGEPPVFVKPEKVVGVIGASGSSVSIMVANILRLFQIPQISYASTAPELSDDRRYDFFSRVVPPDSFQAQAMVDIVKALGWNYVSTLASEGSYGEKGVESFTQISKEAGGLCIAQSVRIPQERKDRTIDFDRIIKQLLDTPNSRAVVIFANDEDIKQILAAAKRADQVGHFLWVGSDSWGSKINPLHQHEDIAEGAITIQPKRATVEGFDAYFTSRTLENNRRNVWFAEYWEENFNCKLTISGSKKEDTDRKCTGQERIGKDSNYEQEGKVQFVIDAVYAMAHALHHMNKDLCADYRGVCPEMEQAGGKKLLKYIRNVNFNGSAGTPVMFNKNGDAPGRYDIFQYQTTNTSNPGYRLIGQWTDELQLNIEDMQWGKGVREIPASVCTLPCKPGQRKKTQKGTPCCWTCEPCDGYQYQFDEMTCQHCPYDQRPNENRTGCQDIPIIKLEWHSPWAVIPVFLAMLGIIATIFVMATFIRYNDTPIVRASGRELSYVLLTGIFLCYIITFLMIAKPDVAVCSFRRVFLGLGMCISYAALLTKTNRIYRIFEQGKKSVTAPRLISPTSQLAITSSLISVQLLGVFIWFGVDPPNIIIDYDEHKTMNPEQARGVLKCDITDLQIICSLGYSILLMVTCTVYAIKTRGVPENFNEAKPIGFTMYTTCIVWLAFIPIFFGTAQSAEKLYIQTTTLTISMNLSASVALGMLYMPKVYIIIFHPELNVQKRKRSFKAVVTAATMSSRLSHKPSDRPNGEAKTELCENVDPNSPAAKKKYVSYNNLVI
Summary of the method: (§1)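 Receptor transiently co-expressed in HEK293 cells (electroporation) with chimeric G-protein and glutamate transporter EAAT3. Cells labelled overnight with 3H-myoinositol, stimulated with agonist 30 min, lysed 1 h in cold 0.1 M formic acid. 3H-IP isolated on Dowex ion exchange and counted. IP expressed relative to IP plus membrane radioactivity. Points in triplicate; EC50 from Hill-equation fit.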

Homo sapiens [2] = species on record: Homo sapiens; experiment: (§2) Selectivity ratio of EC50 for mGlu8 (unknown origin) expressed in HEK293 cells coexpressing chimeric Gq/i protein assessed as [3H]inositol phosphate accumulation to EC50 for mGlu4 (unknown origin) expressed in HEK293 cells coexpressing chimeric Gq/i protein assessed as [3H]inositol phosphate accumulation; format: cell-based
Summary of the method: (§3)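 Ratio of mGlu8 EC50 to mGlu4 EC50, both from the same functional assay. Both receptors were co-expressed in HEK293 cells with chimeric G-protein and EAAT3 and read by 3H-IP accumulation or by Fluo-4 Ca2+ release.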

[3] = molecular target: T2, Metabotropic glutamate receptor 8 (Homo sapiens, UniProt O00222); experiment: Agonist activity at mGlu8 (unknown origin) expressed in HEK293 cells coexpressing chimeric Gq/i protein assessed as [3H]inositol phosphate accumulation after 30 mins by scintillation and luminescence counting method; format: functional, cell-based; summary of the method: as §1
T2 sequence (O00222 whole entry): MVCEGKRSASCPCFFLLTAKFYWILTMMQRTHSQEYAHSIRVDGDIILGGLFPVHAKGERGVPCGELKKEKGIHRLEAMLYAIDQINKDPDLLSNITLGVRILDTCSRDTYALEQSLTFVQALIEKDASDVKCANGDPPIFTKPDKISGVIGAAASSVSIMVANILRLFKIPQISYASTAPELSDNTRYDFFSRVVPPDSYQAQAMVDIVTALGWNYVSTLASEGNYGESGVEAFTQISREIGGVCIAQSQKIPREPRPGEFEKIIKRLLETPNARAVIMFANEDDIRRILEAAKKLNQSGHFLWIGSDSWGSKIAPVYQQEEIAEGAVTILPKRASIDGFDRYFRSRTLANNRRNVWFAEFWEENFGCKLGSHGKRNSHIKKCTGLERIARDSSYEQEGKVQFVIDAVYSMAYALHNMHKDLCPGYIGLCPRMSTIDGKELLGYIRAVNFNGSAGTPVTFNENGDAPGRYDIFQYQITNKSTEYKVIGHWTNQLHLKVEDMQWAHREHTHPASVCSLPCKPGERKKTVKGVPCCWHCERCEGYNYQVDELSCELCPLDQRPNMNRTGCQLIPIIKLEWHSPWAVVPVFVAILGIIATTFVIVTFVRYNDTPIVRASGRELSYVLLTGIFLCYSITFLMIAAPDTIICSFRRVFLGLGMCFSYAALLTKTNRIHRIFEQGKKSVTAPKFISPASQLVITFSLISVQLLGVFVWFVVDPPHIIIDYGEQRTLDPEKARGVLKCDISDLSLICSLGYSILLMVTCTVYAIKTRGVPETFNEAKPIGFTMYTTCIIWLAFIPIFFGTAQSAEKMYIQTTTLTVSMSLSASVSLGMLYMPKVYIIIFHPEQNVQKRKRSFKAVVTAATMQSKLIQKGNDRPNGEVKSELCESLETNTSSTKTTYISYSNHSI

[4] = molecular target: T3, Metabotropic glutamate receptor 6 (Homo sapiens, UniProt O15303); experiment: Agonist activity at mGlu6 (unknown origin) expressed in HEK293 cells coexpressing chimeric Gq/i protein assessed as [3H]inositol phosphate accumulation after 30 mins by scintillation and luminescence counting method; format: functional, cell-based; summary of the method: as §1
T3 sequence (O15303 whole entry): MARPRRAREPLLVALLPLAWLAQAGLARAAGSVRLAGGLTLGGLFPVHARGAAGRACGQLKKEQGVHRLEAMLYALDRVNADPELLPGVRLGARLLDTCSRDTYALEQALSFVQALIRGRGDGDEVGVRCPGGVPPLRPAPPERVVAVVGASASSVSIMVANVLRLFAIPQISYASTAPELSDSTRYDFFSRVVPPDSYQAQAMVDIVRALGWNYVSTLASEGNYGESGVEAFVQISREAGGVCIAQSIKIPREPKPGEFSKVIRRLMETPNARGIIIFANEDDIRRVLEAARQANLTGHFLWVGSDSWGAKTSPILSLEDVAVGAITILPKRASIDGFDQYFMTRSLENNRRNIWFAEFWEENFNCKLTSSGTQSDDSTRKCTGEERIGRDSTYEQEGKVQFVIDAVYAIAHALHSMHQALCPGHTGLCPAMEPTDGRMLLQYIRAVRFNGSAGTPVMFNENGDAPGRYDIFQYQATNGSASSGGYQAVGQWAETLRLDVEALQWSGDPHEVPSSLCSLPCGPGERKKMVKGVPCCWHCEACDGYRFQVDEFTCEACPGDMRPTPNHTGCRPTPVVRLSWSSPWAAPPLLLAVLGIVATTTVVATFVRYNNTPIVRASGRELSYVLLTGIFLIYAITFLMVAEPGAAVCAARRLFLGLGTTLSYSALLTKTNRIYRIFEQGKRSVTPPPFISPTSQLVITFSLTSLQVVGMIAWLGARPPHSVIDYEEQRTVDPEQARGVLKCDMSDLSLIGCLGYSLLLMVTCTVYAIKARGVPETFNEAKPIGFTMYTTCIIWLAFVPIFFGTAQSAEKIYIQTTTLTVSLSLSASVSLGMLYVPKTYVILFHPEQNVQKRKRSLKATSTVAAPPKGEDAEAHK

[5] = molecular target: T4, Metabotropic glutamate receptor 4 (Homo sapiens, UniProt Q14833); experiment: Agonist activity at mGlu4 (unknown origin) expressed in HEK293 cells coexpressing chimeric Gq/i protein assessed as increase in intracellular calcium accumulation at 300 uM by Fluo-4 AM dye based fluorescence assay; format: functional, cell-based
T4 sequence (Q14833 whole entry): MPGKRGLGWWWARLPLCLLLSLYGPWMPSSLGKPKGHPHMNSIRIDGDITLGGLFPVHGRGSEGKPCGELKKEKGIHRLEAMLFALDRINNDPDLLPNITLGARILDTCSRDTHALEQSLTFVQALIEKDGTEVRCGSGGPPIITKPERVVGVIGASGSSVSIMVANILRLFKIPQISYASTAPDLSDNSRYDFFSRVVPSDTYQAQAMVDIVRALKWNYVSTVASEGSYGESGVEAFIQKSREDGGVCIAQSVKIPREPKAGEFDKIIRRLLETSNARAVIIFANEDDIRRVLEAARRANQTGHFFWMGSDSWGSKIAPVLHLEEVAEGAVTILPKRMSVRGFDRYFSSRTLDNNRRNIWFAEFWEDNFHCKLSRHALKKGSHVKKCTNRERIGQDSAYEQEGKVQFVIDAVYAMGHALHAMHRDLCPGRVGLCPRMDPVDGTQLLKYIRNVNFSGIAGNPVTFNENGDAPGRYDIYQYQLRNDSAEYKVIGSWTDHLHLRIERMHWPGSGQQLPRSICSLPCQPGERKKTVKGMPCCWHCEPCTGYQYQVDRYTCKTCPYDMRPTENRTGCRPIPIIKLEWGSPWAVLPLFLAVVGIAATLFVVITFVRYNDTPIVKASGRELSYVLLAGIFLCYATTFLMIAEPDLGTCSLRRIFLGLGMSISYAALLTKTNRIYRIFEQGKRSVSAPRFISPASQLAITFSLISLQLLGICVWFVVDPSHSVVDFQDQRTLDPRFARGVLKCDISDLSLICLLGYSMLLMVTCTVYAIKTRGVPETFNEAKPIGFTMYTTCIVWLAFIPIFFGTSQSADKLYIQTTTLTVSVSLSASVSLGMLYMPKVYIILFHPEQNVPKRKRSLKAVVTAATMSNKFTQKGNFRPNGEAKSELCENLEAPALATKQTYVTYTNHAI

[6] = molecular target: T2, Metabotropic glutamate receptor 8; experiment: Agonist activity at mGlu8 (unknown origin) expressed in HEK293 cells coexpressing chimeric Gq/i protein assessed as increase in intracellular calcium accumulation at 300 uM by Fluo-4 AM dye based fluorescence assay; format: functional, cell-based
[7] = molecular target: T2, Metabotropic glutamate receptor 8; experiment: Agonist activity at mGlu8 (unknown origin) expressed in HEK293 cells coexpressing chimeric Gq/i protein assessed as increase in intracellular calcium accumulation by Fluo-4 AM dye based fluorescence assay; format: functional, cell-based
[8] = molecular target: T1, Metabotropic glutamate receptor 7; experiment: Agonist activity at mGlu7 (unknown origin) expressed in HEK293 cells coexpressing chimeric Gq/i protein assessed as increase in intracellular calcium accumulation at 300 uM by Fluo-4 AM dye based fluorescence assay; format: functional, cell-based
[9] = molecular target: T3, Metabotropic glutamate receptor 6; experiment: Agonist activity at mGlu6 (unknown origin) expressed in HEK293 cells coexpressing chimeric Gq/i protein assessed as increase in intracellular calcium accumulation by Fluo-4 AM dye based fluorescence assay; format: functional, cell-based
Homo sapiens [10] = species on record: Homo sapiens; experiment: as §2, with “increase in intracellular calcium” for “[3H]inositol phosphate”; format: cell-based; summary of the method: as §3
[11] = molecular target: T4, Metabotropic glutamate receptor 4; experiment: Agonist activity at mGlu4 (unknown origin) expressed in HEK293 cells coexpressing chimeric Gq/i protein assessed as increase in intracellular calcium accumulation by Fluo-4 AM dye based fluorescence assay; format: functional, cell-based
[12] = molecular target: T1, Metabotropic glutamate receptor 7; experiment: Agonist activity at mGlu7 (unknown origin) expressed in HEK293 cells coexpressing chimeric Gq/i protein assessed as increase in intracellular calcium accumulation by Fluo-4 AM dye based fluorescence assay; format: functional, cell-based
Homo sapiens [13] = species on record: Homo sapiens; experiment: Selectivity ratio of EC50 for mGlu8 (unknown origin) expressed in HEK293 cells coexpressing chimeric Gq/i protein assessed as [3H]inositol phosphate accumulation to EC50 for mGlu4 (unknown origin) expressed in HEK293 cells coexpressing chimeric Gq/i protein assessed as increase in intracellular calcium accumulation; format: cell-based

SMILES: N[C@@]1(C(=O)O)C[C@H](C(=O)O)[C@H](C(=O)O)C1
- EC50 [1]: 280 µM
- Ratio EC50 (Homo sapiens [2]): 3
- EC50 [3]: 5.1 µM
- EC50 [4]: 11 µM

SMILES: N[C@@H](CCCP(=O)(O)C(O)c1ccc(OCC(=O)O)cc1)C(=O)O (some centres undefined)
- Activity [5]: inactive
- Activity [6]: inactive

SMILES: Nc1ncc(C(O)P(=O)(O)CC[C@H](N)C(=O)O)s1 (some centres undefined)
- EC50 [7]: 28 µM
- Activity [8]: inactive
- EC50 [9]: > 100 µM
- Ratio EC50 (Homo sapiens [10]): 1.9
- EC50 [11]: 15 µM

SMILES: N[C@@H](CCP(=O)(O)O)C(=O)O
- EC50 [1]: 337 µM
- Ratio EC50 (Homo sapiens [2]): 2.5
- EC50 [4]: 2.4 µM
- EC50 [9]: 1 µM
- Ratio EC50 (Homo sapiens [10]): 2.2
- EC50 [12]: 249 µM

SMILES: N[C@@H](CCP(=O)(O)C(O)c1ccc(C(F)(F)F)c([N+](=O)[O-])c1)C(=O)O (some centres undefined)
- EC50 [7]: 1.54 µM
- EC50 [4]: 5.7 µM
- EC50 [9]: 11.9 µM
- Ratio EC50 (Homo sapiens [10]): 3.5
- EC50 [12]: > 100 µM
- EC50 [11]: 0.44 µM

SMILES: N[C@@H](CCP(=O)(O)C(O)c1cccnc1)C(=O)O (some centres undefined)
- EC50 [3]: 36 µM
- Ratio EC50 (Homo sapiens [13]): 1.2
- EC50 [11]: 30 µM

SMILES: N[C@@H](CCP(=O)(O)C(O)c1ccc([N+](=O)[O-])o1)C(=O)O (some centres undefined)
- EC50 [1]: 1970 µM
- Ratio EC50 (Homo sapiens [2]): 2.2
- EC50 [3]: 0.3 µM
- EC50 [4]: 6.1 µM

SMILES: N[C@@H](CCP(=O)(O)C(O)c1ccc(C(=O)O)cc1)C(=O)O (some centres undefined)
- EC50 [1]: 169 µM
- Ratio EC50 (Homo sapiens [2]): 18
- EC50 [3]: 141 µM
- EC50 [4]: 31 µM

SMILES: COc1cc(C(O)P(=O)(O)CCC[C@H](N)C(=O)O)cc([N+](=O)[O-])c1O (some centres undefined)
- Activity [5]: inactive
- Activity [6]: inactive

SMILES: N[C@@H](CCP(=O)(O)C(O)c1ccc(F)c([N+](=O)[O-])c1)C(=O)O (some centres undefined)
- Ratio EC50 (Homo sapiens [2]): 2.1
- EC50 [3]: 1.3 µM
- EC50 [7]: 0.66 µM
- EC50 [4]: 25 µM
- EC50 [9]: 4 µM
- Ratio EC50 (Homo sapiens [10]): 1.5
- EC50 [12]: > 100 µM
- EC50 [11]: 0.44 µM
